Values after ≈ are worked out from the molar mass of the structure shown. Active and inactive are the calls of the source.

The subject of one assay is Pseudomonas aeruginosa. Nature of the assay: Antimicrobial activity against Pseudomonas aeruginosa ATCC 2108 at 200 ug/ml by Alamar blue based CLSI method. It counts as functional, organism-based. (In general: Resazurin is reduced to fluorescent resorufin, in cell work by metabolically active cells.)
In another assay the test system is Escherichia coli. Nature of the assay: Antimicrobial activity against Escherichia coli ATCC 2452 at 200 ug/ml by Alamar blue based CLSI method. It is filed as functional, organism-based.
For assay [1], the system named is Staphylococcus aureus. Nature of the assay: Antimicrobial activity against methicillin-resistant Staphylococcus aureus ATCC 1708 at 200 ug/ml by Alamar blue based CLSI method. It counts as functional, organism-based. The procedure, abridged: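 S. aureus ATCC 1708 tested by a modified CLSI method. Samples were dissolved in DMSO and serially diluted in 20% DMSO/saline, and final test concentrations were 1/100th of the DMSO stock. MIC was taken as the lowest concentration with no detectable growth.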

The subject of assay [2] is Mycobacterium intracellulare. Nature of the assay: Antimycobacterial activity against Mycobacterium intracellulare ATCC 23068 after 70 to 74 hrs by Alamar blue based CLSI method. It counts as functional.
Assay [3] has as its system Mycobacterium tuberculosis. Nature of the assay: Antimycobacterial activity against Mycobacterium tuberculosis ATCC 25177 after 5 days by Alamar blue based CLSI method. It counts as functional. The following applies: H37Ra, 120 h.
The subject of assay [4] is Staphylococcus aureus. Nature of the assay: Growth inhibition of Staphylococcus aureus EAMC30 at 62.5 ug/ml by Alamar blue based CLSI method relative to control. It is filed as functional. The following applies: read-out: GI.

Regarding `CCC(=O)OC[C@@H](NC(=O)C(Cl)Cl)[C@H](OC(C)=O)c1ccc([N+](=O)[O-])cc1`, the result with Pseudomonas aeruginosa, in the assay with Escherichia coli and with Staphylococcus aureus [1] was inactive.
Usually MIC stands for the smallest concentration in the dilution series that meets the test's criterion for growth inhibition. Regarding `O=C(N[C@H](CO)[C@H](O)c1ccc([N+](=O)[O-])cc1)C(Cl)Cl` [CHLORAMPHENICOL], the MIC in assay [2] was 25 µg/mL (≈ 77.4 µM); in assay [3], greater than 100 µg/mL.
In the case of `CCCC(=O)OC[C@@H](NC(=O)C(Cl)Cl)[C@H](OC(=O)CC)c1ccc([N+](=O)[O-])cc1`, the outcome in the assay on Pseudomonas aeruginosa, with Escherichia coli and in the assay with Staphylococcus aureus [1] was inactive.
`CCCC(=O)O[C@H](c1ccc([N+](=O)[O-])cc1)[C@@H](COC(=O)CC)NC(=O)C(Cl)Cl`: the outcome in the assay on Pseudomonas aeruginosa, in the assay with Escherichia coli and in the assay on Staphylococcus aureus [1] was inactive.
For `CCC(=O)OC[C@@H](NC(=O)C(Cl)Cl)[C@H](OC(=O)CC)c1ccc([N+](=O)[O-])cc1`, the result with Pseudomonas aeruginosa, with Escherichia coli and in the assay on Staphylococcus aureus [1] was inactive. For the same compound, the inhibition of growth at 62.5 µg/mL in the assay on Staphylococcus aureus [4] is 40%.
Turning to `O=C(/C=C/c1ccccc1)O[C@H](c1ccc([N+](=O)[O-])cc1)[C@@H](CO)NC(=O)C(Cl)Cl`, the inhibition of growth at 62.5 µg/mL in the assay with Staphylococcus aureus [4] stood at 35%.
In the case of `O=C(O[C@H](c1ccc([N+](=O)[O-])cc1)[C@@H](CO)NC(=O)C(Cl)Cl)c1ccc([N+](=O)[O-])cc1`, the MIC in assay [2] amounted to 12.5 µg/mL (≈ 26.5 µM); in assay [3] it was 50 µg/mL (≈ 106 µM). The inhibition of growth at 62.5 µg/mL with Staphylococcus aureus [4] turned out to be 59%.
Take `CCCC(=O)OC[C@@H](NC(=O)C(Cl)Cl)[C@H](OC(=O)CCC)c1ccc([N+](=O)[O-])cc1`: the result in the assay on Pseudomonas aeruginosa, in the assay with Escherichia coli and in the assay on Staphylococcus aureus [1] was inactive. For the same compound, the inhibition of growth at 62.5 µg/mL with Staphylococcus aureus [4] is 11%.
Compound `CC(=O)O[C@H](c1ccc([N+](=O)[O-])cc1)[C@@H](CO)NC(=O)C(Cl)Cl` gave an MIC in assay [2] of 25 µg/mL (≈ 68.5 µM).
As to `CC(=O)OC[C@@H](NC(=O)C(Cl)Cl)[C@H](OC(C)=O)c1ccc([N+](=O)[O-])cc1`, the result in the assay on Pseudomonas aeruginosa, in the assay on Escherichia coli and in the assay with Staphylococcus aureus [1] was inactive.
Compound `CC(=O)OC[C@@H](NC(=O)C(Cl)Cl)[C@H](O)c1ccc([N+](=O)[O-])cc1` showed an MIC in assay [2] of 25 µg/mL (≈ 68.5 µM). Besides, the outcome with Pseudomonas aeruginosa, with Escherichia coli and in the assay on Staphylococcus aureus [1] was inactive. The inhibition of growth at 62.5 µg/mL with Staphylococcus aureus [4] is 15%.
For `CCCC(=O)OC[C@@H](NC(=O)C(Cl)Cl)[C@H](O)c1ccc([N+](=O)[O-])cc1`, the outcome with Pseudomonas aeruginosa, with Escherichia coli and with Staphylococcus aureus [1] was inactive. The inhibition of growth at 62.5 µg/mL in the assay on Staphylococcus aureus [4] stood at 36%.
`CCC(=O)OC[C@@H](NC(=O)C(Cl)Cl)[C@H](O)c1ccc([N+](=O)[O-])cc1`: the outcome in the assay with Pseudomonas aeruginosa, in the assay on Escherichia coli and in the assay with Staphylococcus aureus [1] was inactive. Also, the inhibition of growth at 62.5 µg/mL with Staphylococcus aureus [4] stood at 72%.

Values taken from ChEMBL document CHEMBL4145617, “Chloramphenicol Derivatives with Antibacterial Activity Identified by Functional Metagenomics” (2018).
